Data: ChEMBL document CHEMBL1671834, “Novel 3-aryl indoles as progesterone receptor antagonists for uterine fibroids” (ACS Med Chem Lett, 2011)

Experiments:
[1] = target: T1, Progesterone receptor (Homo sapiens, UniProt P06401); assay: Displacement of [3H]methyltrienolone from human progesterone receptor expressed in HEK293 cells; type: cell-based
T1 sequence (P06401 whole entry): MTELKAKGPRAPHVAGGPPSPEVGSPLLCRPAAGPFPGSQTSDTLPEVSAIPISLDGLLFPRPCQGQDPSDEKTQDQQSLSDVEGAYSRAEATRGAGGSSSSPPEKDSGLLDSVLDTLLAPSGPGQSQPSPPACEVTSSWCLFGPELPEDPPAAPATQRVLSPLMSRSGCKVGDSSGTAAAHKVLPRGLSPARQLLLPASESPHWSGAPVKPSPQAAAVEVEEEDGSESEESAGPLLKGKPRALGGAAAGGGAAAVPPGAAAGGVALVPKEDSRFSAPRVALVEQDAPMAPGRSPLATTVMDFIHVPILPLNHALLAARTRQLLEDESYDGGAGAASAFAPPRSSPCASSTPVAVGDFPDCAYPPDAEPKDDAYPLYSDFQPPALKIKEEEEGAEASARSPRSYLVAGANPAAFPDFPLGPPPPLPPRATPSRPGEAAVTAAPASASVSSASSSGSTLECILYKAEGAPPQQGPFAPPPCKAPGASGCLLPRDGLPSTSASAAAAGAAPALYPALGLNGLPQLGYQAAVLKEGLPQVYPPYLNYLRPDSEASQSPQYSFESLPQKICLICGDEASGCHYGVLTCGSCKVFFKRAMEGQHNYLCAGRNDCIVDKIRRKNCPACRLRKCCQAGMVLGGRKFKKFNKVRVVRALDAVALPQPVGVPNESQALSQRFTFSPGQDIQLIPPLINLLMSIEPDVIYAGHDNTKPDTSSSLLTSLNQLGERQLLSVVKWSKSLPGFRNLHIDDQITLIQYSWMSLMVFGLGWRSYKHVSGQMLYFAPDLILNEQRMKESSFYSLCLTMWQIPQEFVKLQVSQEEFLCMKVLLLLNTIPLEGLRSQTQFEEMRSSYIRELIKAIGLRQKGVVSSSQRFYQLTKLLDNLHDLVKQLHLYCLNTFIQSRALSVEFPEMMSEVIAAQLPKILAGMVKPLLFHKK
Procedure, shortened: (§1)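 Competitive binding to recombinant full-length human receptors against tritium-labelled standards. Values are geometric means of at least duplicate determinations.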

[2] = target: T2, Mineralocorticoid receptor (Homo sapiens, UniProt P08235); assay: Displacement of [3H]methyltrienolone from human mineralocorticoid receptor expressed in HEK293 cells; type: cell-based; procedure, shortened: as §1
T2 sequence (P08235 whole entry): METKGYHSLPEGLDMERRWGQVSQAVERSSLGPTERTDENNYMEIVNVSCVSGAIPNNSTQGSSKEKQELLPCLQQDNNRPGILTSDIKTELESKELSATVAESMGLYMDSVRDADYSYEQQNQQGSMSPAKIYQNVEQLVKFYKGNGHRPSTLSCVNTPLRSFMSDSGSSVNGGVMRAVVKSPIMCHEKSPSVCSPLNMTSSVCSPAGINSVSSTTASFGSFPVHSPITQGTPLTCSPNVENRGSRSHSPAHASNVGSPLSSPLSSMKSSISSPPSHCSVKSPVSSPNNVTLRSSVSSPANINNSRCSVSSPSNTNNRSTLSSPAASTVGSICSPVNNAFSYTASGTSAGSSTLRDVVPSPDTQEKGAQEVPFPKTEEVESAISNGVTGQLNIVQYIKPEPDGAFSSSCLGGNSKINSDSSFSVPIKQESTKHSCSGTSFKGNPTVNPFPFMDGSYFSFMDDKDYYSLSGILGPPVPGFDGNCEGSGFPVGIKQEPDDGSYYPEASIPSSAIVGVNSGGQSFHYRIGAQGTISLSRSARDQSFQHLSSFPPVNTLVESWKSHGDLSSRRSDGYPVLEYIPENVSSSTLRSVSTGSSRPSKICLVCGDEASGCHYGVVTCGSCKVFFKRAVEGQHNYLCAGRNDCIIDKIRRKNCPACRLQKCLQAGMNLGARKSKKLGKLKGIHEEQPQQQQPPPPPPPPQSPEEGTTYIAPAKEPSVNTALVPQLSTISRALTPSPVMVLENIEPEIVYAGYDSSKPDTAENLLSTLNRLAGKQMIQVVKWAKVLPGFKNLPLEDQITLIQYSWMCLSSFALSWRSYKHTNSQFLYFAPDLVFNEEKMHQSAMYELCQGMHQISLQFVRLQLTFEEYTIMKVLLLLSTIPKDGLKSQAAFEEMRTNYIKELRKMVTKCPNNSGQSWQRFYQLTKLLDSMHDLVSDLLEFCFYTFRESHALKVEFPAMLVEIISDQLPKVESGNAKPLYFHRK

[3] = target: T1, Progesterone receptor; assay: Antagonist activity at human progesterone receptor expressed in HEK293 cells assessed as inhibition of […]-induced transcriptional activity by GRE-driven luciferase reporter gene assay; type: functional, cell-based
Procedure, shortened: (§2)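 Transcription assay in HEK293 cells cotransfected with full-length human receptor. Values are geometric means of at least duplicate determinations.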

[4] = target: T3, Mineralocorticoid receptor (Homo sapiens) (UniProt P08235); assay: Antagonist activity at human mineralocorticoid receptor expressed in HEK293 cells assessed as inhibition of […]-induced transcriptional activity by GRE-driven luciferase reporter gene assay relative to untreated control; type: functional, cell-based; design: concentration or dose not given beside the values; conditions: concentration not given here; procedure, shortened: as §2
T3 sequence (whole entry): T2 sequence (P08235 whole entry)

Row | Compound | Ki [1] [nM] | Ki [2] [nM] | IC50 [3] [nM] | inhibition [4] [%]
1 | COc1cc(-c2cn(C(C)C)c3cc(NS(C)(=O)=O)ccc23)ccc1C#N | 1.45 | 1390 | 7.28 | 35.8
2 | COc1ccc(C(c2ccccc2)c2c[nH]c3ccccc23)cc1 (stereo not given) | 478 | 86.8 | 3720 | 40.8
3 | CCn1cc(-c2ccc(C#N)cc2)c2ccc(NS(C)(=O)=O)cc21 | 4.23 | 1770 | 12.6 | 23.8
4 | Cn1cc(-c2ccc(C#N)cc2)c2ccc(NS(C)(=O)=O)cc21 | 28 | > 4170 | 485 | -2.2
5 | CC(c1ccc(F)cc1)(c1c[nH]c2c(NS(C)(=O)=O)cccc12)C1CC1 (stereo not given) | 454 | 0.64 | 765 | 76.3

Now those with a lower Ki [1], led by results:

Row | Ki [1] [nM] | Ki [2] [nM] | IC50 [3] [nM] | inhibition [4] [%] | Compound
6 | 0.834 | 1440 | 9.92 | 39.2 | CC[C@@H](C)n1cc(-c2ccc(C#N)cc2)c2ccc(NS(C)(=O)=O)cc21
7 | 0.795 | 1490 | 6.81 | 36.6 | CC(C)n1cc(-c2ccc(C#N)cc2)c2ccc(NS(C)(=O)=O)cc21
8 | 0.32 | 1000 | 3.89 | 43.4 | CC[C@H](C)n1cc(-c2ccc(C#N)cc2)c2ccc(NS(C)(=O)=O)cc21
9 | 0.298 | 126 | 3.38 | 56 | Cc1cc(-c2cn(C(C)C)c3cc(NS(C)(=O)=O)ccc23)ccc1C#N
10 | 0.214 | 849 | 2.29 | 50.2 | CC(C)n1cc(-c2ccc(C#N)c(F)c2)c2ccc(NS(C)(=O)=O)cc21
